{
  "source": "ChEMBL document CHEMBL1137497",
  "about": "“4-arylcyclohexylalanine analogs as potent, selective, and orally active inhibitors of dipeptidyl peptidase IV” (Bioorg Med Chem Lett, 2007)",
  "key": {"[1]": {"assay": "Oral bioavailability in dog at 0.5 mg/kg", "assay_type": "ADME, organism-based, Canis lupus familiaris", "details": "in vivo", "summary_of_the_method": "(§1)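 Pharmacokinetic parameters derived by noncompartmental analysis.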"}, "[2]": {"assay": "Plasma clearance in rat at 1 mg/kg, iv or 2 mg/kg, po", "assay_type": "ADME, organism-based", "summary_of_the_method": "as §1"}, "[3]": {"assay": "Half life in dog at 0.5 mg/kg, po", "assay_type": "ADME, organism-based, Canis lupus familiaris", "design": "dose 0.5 mg/kg, route oral", "details": "in vivo", "summary_of_the_method": "as §1"}, "[4]": {"assay": "Half life in rat at 1 mg/kg, iv or 2 mg/kg, po", "assay_type": "ADME, organism-based", "details": "in vivo", "summary_of_the_method": "as §1"}, "[5]": {"assay": "Cmax in dog at 0.5 mg/kg, po", "assay_type": "ADME, organism-based, Canis lupus familiaris", "design": "dose 0.5 mg/kg, route oral", "details": "in vivo", "summary_of_the_method": "as §1"}, "[6]": {"assay": "AUC in rat at 2 mg/kg, po", "assay_type": "ADME, organism-based", "design": "dose 2 mg/kg, route oral", "details": "plasma", "summary_of_the_method": "as §1"}, "[7]": {"target": "Voltage-gated inwardly rectifying potassium channel KCNH2 (Homo sapiens, UniProt Q12809)", "sequence (Q12809 whole entry)": "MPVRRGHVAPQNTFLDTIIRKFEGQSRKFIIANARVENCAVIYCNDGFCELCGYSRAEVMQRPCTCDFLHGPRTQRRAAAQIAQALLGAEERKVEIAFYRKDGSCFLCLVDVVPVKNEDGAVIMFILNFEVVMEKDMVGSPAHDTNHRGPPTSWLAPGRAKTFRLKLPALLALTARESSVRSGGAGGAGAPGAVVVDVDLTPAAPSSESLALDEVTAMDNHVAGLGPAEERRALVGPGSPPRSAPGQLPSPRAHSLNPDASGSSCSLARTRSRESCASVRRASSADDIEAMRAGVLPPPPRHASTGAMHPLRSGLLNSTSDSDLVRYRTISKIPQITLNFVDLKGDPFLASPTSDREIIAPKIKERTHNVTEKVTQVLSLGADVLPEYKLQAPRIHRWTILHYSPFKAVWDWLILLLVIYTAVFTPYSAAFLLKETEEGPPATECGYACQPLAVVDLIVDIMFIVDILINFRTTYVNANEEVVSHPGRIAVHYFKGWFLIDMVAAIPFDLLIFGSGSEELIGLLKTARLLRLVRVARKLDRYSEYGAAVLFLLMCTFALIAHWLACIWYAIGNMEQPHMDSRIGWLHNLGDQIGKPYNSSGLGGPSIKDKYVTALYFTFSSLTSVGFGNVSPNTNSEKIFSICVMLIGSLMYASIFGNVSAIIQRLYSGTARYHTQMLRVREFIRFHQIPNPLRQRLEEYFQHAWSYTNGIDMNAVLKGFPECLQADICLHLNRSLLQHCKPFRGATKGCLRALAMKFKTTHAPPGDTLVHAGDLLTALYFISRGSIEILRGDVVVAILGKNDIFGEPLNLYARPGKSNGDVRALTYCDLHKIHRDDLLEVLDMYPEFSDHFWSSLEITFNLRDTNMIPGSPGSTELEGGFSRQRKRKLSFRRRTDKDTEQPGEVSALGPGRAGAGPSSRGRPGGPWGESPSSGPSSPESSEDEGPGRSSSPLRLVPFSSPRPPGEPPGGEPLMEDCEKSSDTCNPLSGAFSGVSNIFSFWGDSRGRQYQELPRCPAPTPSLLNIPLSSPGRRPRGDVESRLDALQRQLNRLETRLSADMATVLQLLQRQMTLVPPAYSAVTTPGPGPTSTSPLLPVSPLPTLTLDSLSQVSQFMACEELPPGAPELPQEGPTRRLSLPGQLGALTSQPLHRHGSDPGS", "assay": "Inhibition of human ERG"}, "Canis familiaris": {"test_system": "Canis familiaris", "assay": "AUC in dog at 0.5 mg/kg, po", "assay_type": "ADME, organism-based, Canis lupus familiaris, Plasma", "design": "dose 0.5 mg/kg, route oral", "details": "in vivo", "summary_of_the_method": "as §1"}, "[8]": {"assay": "Half life in rhesus monkey at 1 mg/kg, iv or 2 mg/kg, po", "assay_type": "ADME, organism-based, Macaca mulatta", "details": "in vivo", "summary_of_the_method": "as §1"}, "Mus musculus [9]": {"test_system": "Mus musculus", "assay": "Reduction in glucose excursion in mouse at 0.03 mg/kg, po administered 60 mins prior to dextrose challenge by oral glucose tolerance test", "assay_type": "functional", "design": "scale not given: the % may be the effect or the level left", "summary_of_the_method": "(§2)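 Single oral dose given 60 min before an oral dextrose challenge. Blood glucose was monitored, and glucose excursion was expressed as percent reduction relative to vehicle-dosed controls.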"}, "[10]": {"assay": "AUC in rhesus monkey at 2 mg/kg, po", "assay_type": "ADME, organism-based, Macaca mulatta", "design": "dose 2 mg/kg, route oral", "details": "plasma", "summary_of_the_method": "as §1"}, "[11]": {"assay": "Cmax in rhesus monkey at 1 mg/kg, iv or 2 mg/kg, po", "assay_type": "ADME, organism-based, Macaca mulatta", "details": "in vivo", "summary_of_the_method": "as §1"}, "[12]": {"assay": "Cmax in rat at 1 mg/kg, iv or 2 mg/kg, po", "assay_type": "ADME, organism-based", "details": "in vivo", "summary_of_the_method": "as §1"}, "[13]": {"assay": "Plasma clearance in rhesus monkey at 1 mg/kg, iv or 2 mg/kg, po", "assay_type": "ADME, organism-based, Macaca mulatta", "summary_of_the_method": "as §1"}, "[14]": {"assay": "Oral bioavailability in rat at 2 mg/kg", "assay_type": "ADME, organism-based", "details": "in vivo", "summary_of_the_method": "as §1"}, "[15]": {"assay": "Oral bioavailability in rhesus monkey at 2 mg/kg", "assay_type": "ADME, organism-based, Macaca mulatta", "details": "in vivo", "summary_of_the_method": "as §1"}, "Mus musculus [16]": {"test_system": "Mus musculus", "assay": "Reduction in glucose excursion in mouse at 0.1 mg/kg, po administered 60 mins prior to dextrose challenge by oral glucose tolerance test", "assay_type": "functional", "design": "scale not given: the % may be the effect or the level left", "summary_of_the_method": "as §2"}, "Dipeptidyl peptidase 8": {"target": "Dipeptidyl peptidase 8 (Homo sapiens, UniProt Q6V1X1)", "sequence (Q6V1X1 whole entry)": "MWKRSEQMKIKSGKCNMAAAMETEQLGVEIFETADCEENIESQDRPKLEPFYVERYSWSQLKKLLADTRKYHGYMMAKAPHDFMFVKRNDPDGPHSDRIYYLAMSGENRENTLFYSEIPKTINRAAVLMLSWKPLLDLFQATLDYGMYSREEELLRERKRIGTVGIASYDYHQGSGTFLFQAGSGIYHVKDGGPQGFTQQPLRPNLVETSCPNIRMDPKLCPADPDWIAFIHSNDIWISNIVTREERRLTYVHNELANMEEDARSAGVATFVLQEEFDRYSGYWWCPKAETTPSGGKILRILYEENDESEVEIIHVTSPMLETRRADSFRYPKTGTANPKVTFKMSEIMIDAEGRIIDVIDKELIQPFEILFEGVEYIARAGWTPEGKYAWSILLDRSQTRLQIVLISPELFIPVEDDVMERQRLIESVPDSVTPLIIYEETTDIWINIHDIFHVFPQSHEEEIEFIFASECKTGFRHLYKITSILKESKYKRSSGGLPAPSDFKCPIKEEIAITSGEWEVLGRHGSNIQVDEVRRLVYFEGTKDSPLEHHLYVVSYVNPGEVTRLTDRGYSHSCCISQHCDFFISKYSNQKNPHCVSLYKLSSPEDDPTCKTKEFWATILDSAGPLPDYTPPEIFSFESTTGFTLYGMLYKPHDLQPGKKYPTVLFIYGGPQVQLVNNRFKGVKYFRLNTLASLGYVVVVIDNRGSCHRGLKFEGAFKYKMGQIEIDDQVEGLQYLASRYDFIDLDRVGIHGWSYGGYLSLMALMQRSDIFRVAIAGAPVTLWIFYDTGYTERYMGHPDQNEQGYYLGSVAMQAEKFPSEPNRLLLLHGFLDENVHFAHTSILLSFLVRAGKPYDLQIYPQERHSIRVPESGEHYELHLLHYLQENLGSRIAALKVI", "assay": "Inhibition of human DPP8"}, "[17]": {"assay": "Oral bioavailability in rat", "assay_type": "ADME, organism-based", "details": "in vivo"}, "[18]": {"assay": "Half life in rat", "assay_type": "ADME, organism-based", "details": "in vivo"}, "[19]": {"assay": "Plasma clearance in rat", "assay_type": "ADME, organism-based"}, "Dipeptidyl peptidase 9": {"target": "Dipeptidyl peptidase 9 (Homo sapiens, UniProt Q86TI2)", "sequence (Q86TI2 whole entry)": "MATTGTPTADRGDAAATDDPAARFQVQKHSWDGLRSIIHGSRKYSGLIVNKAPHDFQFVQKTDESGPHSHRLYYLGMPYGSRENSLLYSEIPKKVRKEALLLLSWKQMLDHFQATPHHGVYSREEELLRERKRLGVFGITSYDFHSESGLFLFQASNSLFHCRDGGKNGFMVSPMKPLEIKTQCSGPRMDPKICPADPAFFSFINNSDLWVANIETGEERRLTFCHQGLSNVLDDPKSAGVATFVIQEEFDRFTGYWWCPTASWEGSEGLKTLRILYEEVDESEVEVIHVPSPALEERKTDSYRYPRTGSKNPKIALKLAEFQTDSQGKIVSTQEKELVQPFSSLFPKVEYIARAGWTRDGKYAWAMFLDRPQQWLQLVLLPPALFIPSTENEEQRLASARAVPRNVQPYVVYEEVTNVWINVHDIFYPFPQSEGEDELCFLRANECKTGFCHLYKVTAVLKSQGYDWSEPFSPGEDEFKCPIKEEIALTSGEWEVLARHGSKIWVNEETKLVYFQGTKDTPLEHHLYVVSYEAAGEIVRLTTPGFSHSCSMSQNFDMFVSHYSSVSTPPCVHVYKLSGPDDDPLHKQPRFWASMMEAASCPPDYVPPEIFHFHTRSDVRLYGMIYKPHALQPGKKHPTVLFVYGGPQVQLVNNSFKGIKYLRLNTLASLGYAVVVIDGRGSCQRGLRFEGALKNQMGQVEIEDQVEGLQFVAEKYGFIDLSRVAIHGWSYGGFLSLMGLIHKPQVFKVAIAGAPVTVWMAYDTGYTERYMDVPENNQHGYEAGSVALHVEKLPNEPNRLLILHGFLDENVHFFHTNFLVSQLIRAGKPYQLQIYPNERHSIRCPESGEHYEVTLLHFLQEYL", "assay": "Inhibition of human DPP9"}},
  "note": "pIC50: −log10 of the molar value.",
  "data": [
    {"compound": "CN(C)C(=O)[C@@H]([C@H]1CC[C@H](c2ccc3ncnn3c2)CC1)[C@H](N)C(=O)N1CCC(F)(F)C1", "values": [
      {"measurement": "bioavailability", "setting": "[1]", "result": 100, "unit": "%"},
      {"measurement": "clearance", "setting": "[2]", "result": 5.3, "unit": "mL/min/kg"},
      {"measurement": "half-life", "setting": "[3]", "result": 3.9, "unit": "h"},
      {"measurement": "half-life", "setting": "[4]", "result": 4.1, "unit": "h"},
      {"measurement": "Cmax", "setting": "[5]", "result": 16, "unit": "µM"},
      {"measurement": "AUC", "setting": "[6]", "result": 4.4, "unit": "µM·h"},
      {"measurement": "pIC50", "setting": "[7]", "result": "< 4.05"},
      {"measurement": "AUC", "setting": "Canis familiaris", "result": 46, "unit": "µM·h"},
      {"measurement": "half-life", "setting": "[8]", "result": 4.1, "unit": "h"},
      {"measurement": "Activity", "setting": "Mus musculus [9]", "result": 23, "unit": "%"},
      {"measurement": "AUC", "setting": "[10]", "result": 6.5, "unit": "µM·h"},
      {"measurement": "Cmax", "setting": "[11]", "result": 2.8, "unit": "µM"},
      {"measurement": "Cmax", "setting": "[12]", "result": 3.3, "unit": "µM"},
      {"measurement": "clearance", "setting": "[13]", "result": 5.6, "unit": "mL/min/kg"},
      {"measurement": "bioavailability", "setting": "[14]", "result": 63, "unit": "%"},
      {"measurement": "bioavailability", "setting": "[15]", "result": 97, "unit": "%"}
    ]},
    {"compound": "CN(C)C(=O)[C@@H](c1ccc(-c2ccc(F)cc2)cc1)[C@H](N)C(=O)N1CC[C@H](F)C1", "values": [
      {"measurement": "clearance", "setting": "[2]", "result": 4.8, "unit": "mL/min/kg"},
      {"measurement": "Activity", "setting": "Mus musculus [16]", "result": 21, "unit": "%"}
    ]},
    {"compound": "C[C@@H](c1ccc(-c2ccc(F)cc2)cc1)[C@H](N)C(=O)N1CC[C@H](F)C1", "values": [
      {"measurement": "clearance", "setting": "[2]", "result": 8.6, "unit": "mL/min/kg"},
      {"measurement": "bioavailability", "setting": "[14]", "result": 85, "unit": "%"}
    ]},
    {"compound": "COc1cc([C@H]2CC[C@@H]([C@H](C(=O)N(C)C)[C@H](N)C(=O)N3CCC(F)(F)C3)CC2)nc(OC)n1", "values": [
      {"measurement": "pIC50", "setting": "Dipeptidyl peptidase 8", "result": "< 4.00"}
    ]},
    {"compound": "CN(C)C(=O)[C@@H]([C@H]1CC[C@H](c2cccc3ncnn32)CC1)[C@H](N)C(=O)N1CC[C@H](F)C1", "values": [
      {"measurement": "bioavailability", "setting": "[17]", "result": 31, "unit": "%"},
      {"measurement": "half-life", "setting": "[18]", "result": 0.54, "unit": "h"}
    ]},
    {"compound": "CN(C)C(=O)[C@@H]([C@H]1CC[C@H](c2cccc3ncnn32)CC1)[C@H](N)C(=O)N1CCC(F)(F)C1", "values": [
      {"measurement": "bioavailability", "setting": "[17]", "result": 98, "unit": "%"},
      {"measurement": "half-life", "setting": "[18]", "result": 2.9, "unit": "h"},
      {"measurement": "clearance", "setting": "[19]", "result": 40, "unit": "mL/min/kg"}
    ]},
    {"compound": "COc1cc([C@H]2CC[C@H]([C@H](C(=O)N(C)C)[C@H](N)C(=O)N3CCC(F)(F)C3)CC2)nc(OC)n1", "values": [
      {"measurement": "pIC50", "setting": "Dipeptidyl peptidase 8", "result": "< 4.00"}
    ]},
    {"compound": "CN(C)C(=O)[C@@H](c1ccc(-c2ccc3ncnn3c2)cc1)[C@H](N)C(=O)N1CC[C@H](F)C1", "values": [
      {"measurement": "clearance", "setting": "[2]", "result": 7, "unit": "mL/min/kg"}
    ]},
    {"compound": "CC(=O)N[C@H]1CC[C@H]([C@H](C)[C@H](N)C(=O)N2CC[C@H](F)C2)CC1", "values": [
      {"measurement": "clearance", "setting": "[2]", "result": 42, "unit": "mL/min/kg"},
      {"measurement": "Activity", "setting": "Mus musculus [16]", "result": 26, "unit": "%"},
      {"measurement": "pIC50", "setting": "[7]", "result": "< 4.00"},
      {"measurement": "pIC50", "setting": "Dipeptidyl peptidase 9", "result": "< 4.00"},
      {"measurement": "bioavailability", "setting": "[14]", "result": 56, "unit": "%"}
    ]}
  ]
}
